In ChEMBL document CHEMBL1268915, “Optimization of a series of dipeptides with a P3 threonine residue as non-covalent inhibitors of the chymotrypsin-like activity of the human 20S proteasome” (Bioorg Med Chem Lett, 2010):
Active and inactive are the calls of the source. No cut-off for these calls is given here. Residues, ends and D or L forms follow the SMILES beside them. *: point of attachment. NHBn = c1ccc(CN*)cc1; Bn = c1ccc(C*)cc1

Columns and labels:
[1] = Inhibition of chymotrypsin-like activity of human 20s proteasome beta5 subunit in human erythrocyte assessed as hydrolysis of Ac-WLA-AMC fluorogenic substrate
[2] = Inhibition of chymotrypsin-like activity of human 20s proteasome beta-1 subunit in human erythrocyte assessed as hydrolysis of Ac-WLA-AMC fluorogenic substrate
[3] = Inhibition of chymotrypsin-like activity of human 20s proteasome beta2 subunit in human erythrocyte assessed as hydrolysis of Ac-WLA-AMC fluorogenic substrate
[4] = molecular target: Cathepsin B (Homo sapiens) (UniProt P07858); experiment: Inhibition of human cathepsin B at 100uM
[5] = molecular target: Procathepsin L (Homo sapiens) (UniProt P07711); experiment: Inhibition of human cathepsin L at 100uM
[6] = molecular target: T1, Coagulation factor XII (Homo sapiens) (UniProt P00748); experiment: Inhibition of human coagulation factor beta 12a at 100 uM
T1 sequence (whole entry): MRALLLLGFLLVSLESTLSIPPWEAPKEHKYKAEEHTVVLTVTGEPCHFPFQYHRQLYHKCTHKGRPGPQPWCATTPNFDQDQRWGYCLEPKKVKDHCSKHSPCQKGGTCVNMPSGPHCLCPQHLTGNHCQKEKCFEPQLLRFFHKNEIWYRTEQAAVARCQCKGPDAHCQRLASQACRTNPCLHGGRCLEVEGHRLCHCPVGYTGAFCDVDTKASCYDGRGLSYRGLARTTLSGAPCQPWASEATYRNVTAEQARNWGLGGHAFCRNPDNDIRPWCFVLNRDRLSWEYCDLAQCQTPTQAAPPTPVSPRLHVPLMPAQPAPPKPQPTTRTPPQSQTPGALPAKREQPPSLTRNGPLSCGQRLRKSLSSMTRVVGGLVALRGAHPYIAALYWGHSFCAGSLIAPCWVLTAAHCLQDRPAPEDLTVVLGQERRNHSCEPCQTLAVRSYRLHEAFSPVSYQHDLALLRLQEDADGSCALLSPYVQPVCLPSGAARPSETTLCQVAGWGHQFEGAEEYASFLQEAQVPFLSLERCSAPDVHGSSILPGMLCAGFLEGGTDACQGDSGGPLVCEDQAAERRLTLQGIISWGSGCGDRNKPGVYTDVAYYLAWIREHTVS

Homo sapiens [7] = species: Homo sapiens; experiment: Inhibition of human chymotrypsin at 100 uM
Homo sapiens [8] = species: Homo sapiens; experiment: Inhibition of human elastase at 100 uM
[9] = molecular target: Plasminogen (Homo sapiens) (UniProt P00747); experiment: Inhibition of human plasmin at 100 uM
[10] = molecular target: Prothrombin (Homo sapiens) (UniProt P00734); experiment: Inhibition of human thrombin at 100 uM
[11] = molecular target: Tissue-type plasminogen activator (Homo sapiens) (UniProt P00750); experiment: Inhibition of tissue plasminogen activator at 100 uM
Trypsin (Homo sapiens) = Trypsin (Homo sapiens) (UniProt P07477+P07478+P35030); experiment: Inhibition of human trypsin at 100 uM; assay type: protein assay
[12] = molecular target: T2, Calpain-1 catalytic subunit (Homo sapiens) (UniProt P07384); experiment: Inhibition of human calpain 1 at 100 uM
T2 sequence (whole entry): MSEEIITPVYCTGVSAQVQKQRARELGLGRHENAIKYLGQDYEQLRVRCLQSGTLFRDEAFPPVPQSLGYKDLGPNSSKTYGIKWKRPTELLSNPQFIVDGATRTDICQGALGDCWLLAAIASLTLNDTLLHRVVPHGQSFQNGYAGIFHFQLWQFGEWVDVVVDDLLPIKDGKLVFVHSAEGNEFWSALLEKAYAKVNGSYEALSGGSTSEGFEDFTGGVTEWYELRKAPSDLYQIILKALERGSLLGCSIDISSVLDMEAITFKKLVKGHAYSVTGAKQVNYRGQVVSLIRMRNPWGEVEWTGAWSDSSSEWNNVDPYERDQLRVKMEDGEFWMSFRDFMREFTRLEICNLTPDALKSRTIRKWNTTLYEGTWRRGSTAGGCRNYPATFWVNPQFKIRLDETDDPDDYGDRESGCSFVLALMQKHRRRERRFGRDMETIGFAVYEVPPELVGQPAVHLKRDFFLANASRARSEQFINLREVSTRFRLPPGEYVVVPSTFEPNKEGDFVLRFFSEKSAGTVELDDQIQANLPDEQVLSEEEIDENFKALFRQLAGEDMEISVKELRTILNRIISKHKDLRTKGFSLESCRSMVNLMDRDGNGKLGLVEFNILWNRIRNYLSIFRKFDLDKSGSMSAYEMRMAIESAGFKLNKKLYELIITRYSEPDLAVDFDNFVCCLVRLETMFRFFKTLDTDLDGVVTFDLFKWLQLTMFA

[13] = (§1) Inhibition of TNF-alpha-induced NF-kappaB activation in human HEK293 cells after 3 hrs by luciferase reporter gene assay; assay type: cell-based; details: HEK293, 3 h
Outline: (§2)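 NF-κB-luciferase reporter in HEK293 cells (10,000 per well). Cells were pre-incubated with compound for 1 h, then stimulated with 10 ng/ml TNF-α for 3 h with compound still present. IC50 and percentage inhibition were reported as means of at least three independent experiments.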

HEK293 = experiment: as §1; assay type: cell-based; parameters: concentration or dose not given beside the values; details: dose or concentration not given here; outline: as §2
[14] = Cytotoxicity against human Calu6 cells assessed as cellular ATP level after 72 hrs by luminescence-based ATPlite assay; assay type: cell-based, Calu-6; details: read-out: LC50
Outline: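 Calu6 cells, 2000 per well, incubated with compound for 72 h. Viability read as cellular ATP by luminescence (ATPlite). Values are means of at least three independent experiments.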

Tissue-type plasminogen activator (Homo sapiens), sequence (P00750 36-562 limits assumed): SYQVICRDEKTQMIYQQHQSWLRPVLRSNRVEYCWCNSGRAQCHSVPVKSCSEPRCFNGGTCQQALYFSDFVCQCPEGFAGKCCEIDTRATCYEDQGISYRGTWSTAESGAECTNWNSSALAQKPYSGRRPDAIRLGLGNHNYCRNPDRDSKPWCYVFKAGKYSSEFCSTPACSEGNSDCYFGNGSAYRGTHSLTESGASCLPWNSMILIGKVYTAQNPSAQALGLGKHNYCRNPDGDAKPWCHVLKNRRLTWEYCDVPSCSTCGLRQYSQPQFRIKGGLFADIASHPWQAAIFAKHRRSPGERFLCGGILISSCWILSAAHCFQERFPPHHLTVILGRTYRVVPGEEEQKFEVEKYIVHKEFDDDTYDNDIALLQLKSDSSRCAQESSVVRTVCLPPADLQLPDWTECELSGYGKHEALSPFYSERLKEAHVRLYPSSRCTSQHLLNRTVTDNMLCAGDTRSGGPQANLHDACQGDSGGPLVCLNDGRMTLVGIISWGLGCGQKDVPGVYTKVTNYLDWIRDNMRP
Plasminogen (Homo sapiens), sequence (P00747 97-580 limits assumed): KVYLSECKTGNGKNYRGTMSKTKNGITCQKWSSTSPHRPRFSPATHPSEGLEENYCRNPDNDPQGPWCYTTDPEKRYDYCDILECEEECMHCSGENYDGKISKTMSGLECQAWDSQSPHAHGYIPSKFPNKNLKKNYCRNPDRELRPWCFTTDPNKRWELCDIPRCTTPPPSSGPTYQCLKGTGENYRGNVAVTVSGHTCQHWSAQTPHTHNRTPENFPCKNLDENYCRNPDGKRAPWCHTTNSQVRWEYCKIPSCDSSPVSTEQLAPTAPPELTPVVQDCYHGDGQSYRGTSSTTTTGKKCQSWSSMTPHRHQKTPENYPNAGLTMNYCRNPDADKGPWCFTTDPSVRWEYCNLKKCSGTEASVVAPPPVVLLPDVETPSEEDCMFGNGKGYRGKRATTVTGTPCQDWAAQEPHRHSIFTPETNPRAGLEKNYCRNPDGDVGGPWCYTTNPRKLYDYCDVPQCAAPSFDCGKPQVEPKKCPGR
Plasminogen (Homo sapiens), sequence (P00747 581-810 limits assumed): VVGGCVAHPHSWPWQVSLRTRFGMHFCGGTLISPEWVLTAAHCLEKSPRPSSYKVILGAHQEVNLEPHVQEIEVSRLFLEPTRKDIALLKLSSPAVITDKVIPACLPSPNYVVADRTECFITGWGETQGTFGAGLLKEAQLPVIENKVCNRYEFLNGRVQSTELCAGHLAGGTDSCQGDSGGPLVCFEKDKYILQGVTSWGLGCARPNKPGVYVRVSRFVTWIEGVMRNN
Procathepsin L (Homo sapiens), sequence (P07711 114-333 limits assumed): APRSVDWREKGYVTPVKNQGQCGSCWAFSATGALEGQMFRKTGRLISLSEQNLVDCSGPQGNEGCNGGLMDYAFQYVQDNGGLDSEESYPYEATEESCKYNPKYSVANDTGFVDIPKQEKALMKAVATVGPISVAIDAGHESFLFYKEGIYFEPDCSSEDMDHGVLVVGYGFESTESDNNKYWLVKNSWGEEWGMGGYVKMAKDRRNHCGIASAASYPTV

COc1ccc(CNC(=O)[C@@H](NC(=O)[C@H](Cc2cc(OC)c(OC)c(OC)c2)NC(=O)Cc2cccc(Oc3ccccc3)c2)C(C)C)c(O)c1
IC50 [1]: 15 nM
IC50 [2]: > 20000 nM
IC50 [3]: > 20000 nM
inhibition [4]: Active
inhibition [5]: Active
inhibition [6]: Active
inhibition (Homo sapiens [7]): Active
inhibition (Homo sapiens [8]): Active
inhibition [9]: Active
inhibition [10]: Active
inhibition [11]: Active
inhibition (Trypsin (Homo sapiens)): Active
inhibition [12]: Active

COc1ccc2c(c1)C(CC(=O)N[C@H](C(=O)N[C@@H](CCc1ccccc1)C(=O)NCc1ccc(C)cc1)[C@@H](C)O)CC2=O (stereo partly specified)
IC50 [1]: 25 nM
IC50 [13]: 320 nM
inhibition (HEK293): 89%
CC50 at 72 h [14]: 1200 nM
IC50 [2]: > 20000 nM
IC50 [3]: > 20000 nM
inhibition [4]: Active
inhibition [5]: Active
inhibition [6]: Active
inhibition (Homo sapiens [7]): Active
inhibition (Homo sapiens [8]): Active
inhibition [9]: Active
inhibition [10]: Active
inhibition [11]: Active
inhibition (Trypsin (Homo sapiens)): Active
inhibition [12]: Active

COC[C@H](NC(=O)Cc1cccc(Oc2ccccc2)c1)C(=O)N[C@@H](CCc1ccccc1)C(=O)NCc1ccc(C)cc1
IC50 [1]: 550 nM
IC50 [13]: 6100 nM
inhibition (HEK293): 40%
CC50 at 72 h [14]: > 25000 nM
IC50 [2]: > 20000 nM
IC50 [3]: > 20000 nM
inhibition [4]: Active
inhibition [5]: Active
inhibition [6]: Active
inhibition (Homo sapiens [7]): Active
inhibition (Homo sapiens [8]): Active
inhibition [9]: Active
inhibition [10]: Active
inhibition [11]: Active
inhibition (Trypsin (Homo sapiens)): Active
inhibition [12]: Active

Cc1ccccc1CCC(=O)N[C@H](C(=O)N[C@@H](CCc1ccccc1)C(=O)NCc1ccccc1Cl)[C@@H](C)O
IC50 [13]: 330 nM
inhibition (HEK293): 71%
CC50 at 72 h [14]: 2700 nM
IC50 [2]: > 20000 nM
IC50 [3]: > 20000 nM
inhibition [4]: Active
inhibition [5]: Active
inhibition [6]: Active
inhibition (Homo sapiens [7]): Active
inhibition (Homo sapiens [8]): Active
inhibition [9]: Active
inhibition [10]: Active
inhibition [11]: Active
inhibition (Trypsin (Homo sapiens)): Active
inhibition [12]: Active

CC(NC(=O)[C@H](CCc1ccccc1)NC(=O)[C@@H](NC(=O)c1ccc(OCc2ccccc2)cc1)[C@@H](C)O)c1ccccc1 (stereo partly specified)
IC50 [1]: > 100000 nM
IC50 [13]: > 50000 nM
CC50 at 72 h [14]: 9000 nM
IC50 [2]: > 20000 nM
IC50 [3]: > 20000 nM
inhibition [4]: Active
inhibition [5]: Active
inhibition [6]: Active
inhibition (Homo sapiens [7]): Active
inhibition (Homo sapiens [8]): Active
inhibition [9]: Active
inhibition [10]: Active
inhibition [11]: Active
inhibition (Trypsin (Homo sapiens)): Active
inhibition [12]: Active

C[C@H](NC(=O)[C@@H](N)Cc1ccc(OCc2ccccc2)cc1)C(=O)N[C@@H](Cc1c[nH]c2ccccc12)C(=O)NCc1ccccc1 (H-Tyr(Bn)-Ala-Trp-NHBn)
IC50 [2]: > 20000 nM
IC50 [3]: > 20000 nM
inhibition [4]: Active
inhibition [5]: Active
inhibition [6]: Active
inhibition (Homo sapiens [7]): Active
inhibition (Homo sapiens [8]): Active
inhibition [9]: Active
inhibition [10]: Active
inhibition [11]: Active
inhibition (Trypsin (Homo sapiens)): Active
inhibition [12]: Active

C[C@@H](O)[C@H](NC(=O)c1ccc(OCc2ccccc2)cc1)C(=O)N[C@@H](CCc1ccccc1)C(=O)NCc1ccccc1
IC50 [1]: 68 nM
IC50 [13]: 710 nM
inhibition (HEK293): 68%
CC50 at 72 h [14]: 1400 nM
IC50 [2]: > 20000 nM
IC50 [3]: > 20000 nM
inhibition [4]: Active
inhibition [5]: Active
inhibition [6]: Active
inhibition (Homo sapiens [7]): Active
inhibition (Homo sapiens [8]): Active
inhibition [9]: Active
inhibition [10]: Active
inhibition [11]: Active
inhibition (Trypsin (Homo sapiens)): Active
inhibition [12]: Active

C[C@@H](O)[C@H](NC(=O)c1ccc(OCc2ccccc2)cc1)C(=O)N[C@@H](CCc1ccccc1)C(=O)NCc1cccc(Cl)c1
IC50 [1]: 210 nM
IC50 [13]: 15000 nM
inhibition (HEK293): 44%
CC50 at 72 h [14]: > 25000 nM
IC50 [2]: > 20000 nM
IC50 [3]: > 20000 nM
inhibition [4]: Active
inhibition [5]: Active
inhibition [6]: Active
inhibition (Homo sapiens [7]): Active
inhibition (Homo sapiens [8]): Active
inhibition [9]: Active
inhibition [10]: Active
inhibition [11]: Active
inhibition (Trypsin (Homo sapiens)): Active
inhibition [12]: Active

Cc1ccc(CNC(=O)[C@H](CCc2ccccc2)NC(=O)[C@@H](NC(=O)C(C)(C)Oc2ccccc2Cl)[C@@H](C)O)cc1
IC50 [1]: 75 nM
IC50 [13]: 690 nM
inhibition (HEK293): 97%
CC50 at 72 h [14]: 1500 nM
IC50 [2]: > 20000 nM
IC50 [3]: > 20000 nM
inhibition [4]: Active
inhibition [5]: Active
inhibition [6]: Active
inhibition (Homo sapiens [7]): Active
inhibition (Homo sapiens [8]): Active
inhibition [9]: Active
inhibition [10]: Active
inhibition [11]: Active
inhibition (Trypsin (Homo sapiens)): Active
inhibition [12]: Active

Cc1ccc(CNC(=O)[C@H](CCc2ccccc2)NC(=O)[C@@H](NC(=O)CCc2ccccc2C)[C@@H](C)O)cc1
IC50 [1]: 120 nM
IC50 [13]: 690 nM
inhibition (HEK293): 80%
CC50 at 72 h [14]: 2300 nM
IC50 [2]: > 20000 nM
IC50 [3]: > 20000 nM
inhibition [4]: Active
inhibition [5]: Active
inhibition [6]: Active
inhibition (Homo sapiens [7]): Active
inhibition (Homo sapiens [8]): Active
inhibition [9]: Active
inhibition [10]: Active
inhibition [11]: Active
inhibition (Trypsin (Homo sapiens)): Active
inhibition [12]: Active

Cc1ccsc1CNC(=O)[C@H](CCc1ccccc1)NC(=O)[C@@H](NC(=O)c1ccc(OCc2ccccc2)cc1)[C@@H](C)O
IC50 [13]: 28 nM
inhibition (HEK293): 81%
CC50 at 72 h [14]: 110 nM
IC50 [2]: > 20000 nM
IC50 [3]: > 20000 nM
inhibition [4]: Active
inhibition [5]: Active
inhibition [6]: Active
inhibition (Homo sapiens [7]): Active
inhibition (Homo sapiens [8]): Active
inhibition [9]: Active
inhibition [10]: Active
inhibition [11]: Active
inhibition (Trypsin (Homo sapiens)): Active
inhibition [12]: Active

C[C@@H](O)[C@H](NC(=O)c1ccc(OCc2ccccc2)cc1)C(=O)N[C@@H](CCc1ccccc1)C(=O)NCCc1cccs1
IC50 [1]: 3200 nM
IC50 [13]: > 50000 nM
CC50 at 72 h [14]: > 25000 nM
IC50 [2]: > 20000 nM
IC50 [3]: > 20000 nM
inhibition [4]: Active
inhibition [5]: Active
inhibition [6]: Active
inhibition (Homo sapiens [7]): Active
inhibition (Homo sapiens [8]): Active
inhibition [9]: Active
inhibition [10]: Active
inhibition [11]: Active
inhibition (Trypsin (Homo sapiens)): Active
inhibition [12]: Active
